According to ChEMBL document CHEMBL4706664, “Rational drug design of 6-substituted 4-anilino-2-phenylpyrimidines for exploration of novel ABCG2 binding site” (Eur J Med Chem, 2021):

Test system: not listed separately
Test: Cytotoxicity against wild-type MDCK-II cells assessed as reduction in cell viability measured after 72 hrs by MTT assay
Format: cell-based, Canis lupus familiaris
Conditions: dog; call rule not given here
Summary of the method: (§1)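 MTT cell viability. Compound dilution series prepared in culture medium at 3.16 µM to 1 mM (dilution stock; added 20 µL to 180 µL cells). Seeding per well: MDCK II and MDCK II BCRP 2000, A2780 and A2780/ADR 8000, H69AR 20,000. Incubated 72 h, 37 °C, 5% CO2. MTT 5 mg/mL added for 60 min, formazan dissolved in DMSO, absorbance 570 nm (690 nm background). Medium = 100%, 10% DMSO = 0% viability. GI50 by four-parameter logistic fit. Mean ± SEM of at least three independent experiments.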

Row | SMILES | GI50 at 72 h
1 | CC(C)Nc1cc(Nc2ccc(C#N)cc2)nc(-c2ccccc2)n1 | 5.58 µM
2 | N#Cc1ccc(Nc2cc(NCc3ccccc3)nc(-c3ccccc3)n2)cc1 | 4.19 µM
3 | N#Cc1ccc(Nc2cc(-c3ccccc3)nc(-c3ccccc3)n2)cc1 | 25.1 µM
4 | N#Cc1ccc(Nc2cc(Nc3ccccc3)nc(-c3ccccc3)n2)cc1 | 4.95 µM
5 | N#Cc1ccc(Nc2cc(NCCCc3ccccc3)nc(-c3ccccc3)n2)cc1 | 5.03 µM
6 | N#Cc1ccc(Nc2cc(Nc3ccc(C#N)cc3)nc(-c3ccccc3)n2)cc1 | 7.09 µM
7 | N#Cc1ccc(Nc2cc(Nc3ccc(O)cc3)nc(-c3ccccc3)n2)cc1 | 5.3 µM
8 | N#Cc1ccc(Nc2cc(Nc3ccccc3O)nc(-c3ccccc3)n2)cc1 | 4.23 µM

Test system: not listed separately
Test: Cytotoxicity against ABCC1 over expressing human NCI-H69AR cells assessed as reduction in cell viability measured after 72 hrs by MTT assay
Format: ADME, cell-based
Conditions: ABCC1 overexpressing NCI-H69AR cells
Summary of the method: as §1

Row | SMILES | GI50 at 72 h
9 | CC(C)Nc1cc(Nc2ccc(C#N)cc2)nc(-c2ccccc2)n1 | 21.4 µM
10 | N#Cc1ccc(Nc2cc(Nc3ccc(O)cc3)nc(-c3ccccc3)n2)cc1 | 13.7 µM

Test system: ABCG2
Test: Therapeutic index, ratio of GI50 for cytotoxicity against ABCG2 overexpressing MDCK-II cells to IC50 for inhibition of ABCG2 (unknown origin) expressed in MDCK-II cells
Conditions: dog

Row | SMILES | selectivity ratio
11 | N#Cc1ccc(Nc2cc(NCc3ccccc3)nc(-c3ccccc3)n2)cc1 | 38
12 | N#Cc1ccc(Nc2cc(-c3ccccc3)nc(-c3ccccc3)n2)cc1 | 4.96
13 | N#Cc1ccc(Nc2cc(Nc3ccccc3)nc(-c3ccccc3)n2)cc1 | 24
14 | N#Cc1ccc(Nc2cc(NCCCc3ccccc3)nc(-c3ccccc3)n2)cc1 | 38.4
15 | N#Cc1ccc(Nc2cc(Nc3ccc(C#N)cc3)nc(-c3ccccc3)n2)cc1 | 58.7
16 | N#Cc1ccc(Nc2cc(Nc3ccccc3O)nc(-c3ccccc3)n2)cc1 | 20.7

Test system: ABCB1
Test: Therapeutic index, ratio of GI50 for cytotoxicity against ABCB1 over expressing human A2780 ADR cells to IC50 for inhibition of ABCB1 (unknown origin) expressed in human A2780 ADR cells
Conditions: ABCB1 overexpressing A2780 ADR cells

Row | SMILES | selectivity ratio
17 | N#Cc1ccc(Nc2cc(Nc3ccccc3O)nc(-c3ccccc3)n2)cc1 | 3.34

Biological target: ABCB1 (Homo sapiens, UniProt P08183)
Test: Inhibition of ABCB1 (unknown origin) expressed in human A2780 ADR cells assessed as reduction in calcein AM efflux at 10 uM preincubated for 30 mins followed by calcein AM addition and measured at 60 secs interval for 1 hr by fluorescence assay relative to control
Format: cell-based
Conditions: A2780 ADR cells expressing ABCB1, probe calcein AM, time 90 min
Summary of the method: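 Calcein AM accumulation in A2780/ADR cells (30,000/well, Krebs-HEPES buffer pH 7.4). Cells preincubated with compound 30 min at 37 °C, 5% CO2. Screening at 10 µM.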

Sequence of ABCB1 (Homo sapiens, UniProt P08183) (P08183 whole entry): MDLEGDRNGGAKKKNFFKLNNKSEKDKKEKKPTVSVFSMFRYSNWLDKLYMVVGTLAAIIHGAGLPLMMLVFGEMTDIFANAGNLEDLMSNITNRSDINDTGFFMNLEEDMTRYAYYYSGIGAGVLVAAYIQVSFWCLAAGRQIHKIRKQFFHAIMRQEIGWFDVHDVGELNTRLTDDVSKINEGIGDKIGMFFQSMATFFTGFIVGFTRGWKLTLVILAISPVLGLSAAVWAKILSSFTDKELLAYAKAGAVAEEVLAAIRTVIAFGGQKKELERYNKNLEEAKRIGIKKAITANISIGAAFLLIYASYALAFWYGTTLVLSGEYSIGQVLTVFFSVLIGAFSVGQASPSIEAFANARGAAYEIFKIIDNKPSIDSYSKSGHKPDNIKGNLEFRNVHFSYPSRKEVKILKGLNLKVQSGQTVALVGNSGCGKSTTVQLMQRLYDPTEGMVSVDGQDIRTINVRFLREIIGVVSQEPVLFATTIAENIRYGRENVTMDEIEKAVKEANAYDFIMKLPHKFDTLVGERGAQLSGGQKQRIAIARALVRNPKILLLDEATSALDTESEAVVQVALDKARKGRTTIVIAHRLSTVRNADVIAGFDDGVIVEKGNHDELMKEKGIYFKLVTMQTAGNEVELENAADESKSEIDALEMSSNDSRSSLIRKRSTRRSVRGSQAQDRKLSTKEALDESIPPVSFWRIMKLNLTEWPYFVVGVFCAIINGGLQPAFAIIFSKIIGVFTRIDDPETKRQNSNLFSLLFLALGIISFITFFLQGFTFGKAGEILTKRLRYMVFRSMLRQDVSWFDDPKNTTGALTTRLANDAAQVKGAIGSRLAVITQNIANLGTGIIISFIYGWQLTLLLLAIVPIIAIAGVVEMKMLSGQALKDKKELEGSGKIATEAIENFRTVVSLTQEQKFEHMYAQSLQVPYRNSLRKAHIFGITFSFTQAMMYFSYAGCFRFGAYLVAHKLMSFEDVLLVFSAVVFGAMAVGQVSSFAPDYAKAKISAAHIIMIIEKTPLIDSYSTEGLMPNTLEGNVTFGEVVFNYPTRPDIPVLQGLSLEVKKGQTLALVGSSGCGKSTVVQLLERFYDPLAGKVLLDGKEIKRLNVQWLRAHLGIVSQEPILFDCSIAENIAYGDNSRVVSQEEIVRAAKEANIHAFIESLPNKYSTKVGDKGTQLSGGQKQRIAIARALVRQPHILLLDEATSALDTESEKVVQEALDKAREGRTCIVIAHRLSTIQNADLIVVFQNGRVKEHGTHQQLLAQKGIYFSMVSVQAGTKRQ

Row | SMILES | inhibition at 1 h, 10 µM
18 | CC(C)Nc1cc(Nc2ccc(C#N)cc2)nc(-c2ccccc2)n1 | > 20%
19 | N#Cc1ccc(Nc2cc(NCc3ccccc3)nc(-c3ccccc3)n2)cc1 | > 20%
20 | N#Cc1ccc(Nc2cc(Nc3ccccc3)nc(-c3ccccc3)n2)cc1 | > 20%
21 | N#Cc1ccc(Nc2cc(Nc3ccc(C#N)cc3)nc(-c3ccccc3)n2)cc1 | > 20%
22 | N#Cc1ccc(Nc2cc(Nc3ccc(O)cc3)nc(-c3ccccc3)n2)cc1 | > 20%
23 | N#Cc1ccc(Nc2cc(Nc3ccccc3O)nc(-c3ccccc3)n2)cc1 | > 20%

Biological target: ABCC1 (Homo sapiens, UniProt P33527)
Test: Inhibition of ABCC1 (unknown origin) expressed in human NCI-H69AR cells assessed as reduction in calcein AM efflux at 10 uM preincubated for 30 mins followed by calcein AM addition and measured at 60 secs interval for 1 hr by fluorescence assay relative to control
Format: cell-based
Conditions: NCI-H69AR cells expressing ABCC1, probe calcein AM, time 90 min

Sequence of ABCC1 (P33527 whole entry): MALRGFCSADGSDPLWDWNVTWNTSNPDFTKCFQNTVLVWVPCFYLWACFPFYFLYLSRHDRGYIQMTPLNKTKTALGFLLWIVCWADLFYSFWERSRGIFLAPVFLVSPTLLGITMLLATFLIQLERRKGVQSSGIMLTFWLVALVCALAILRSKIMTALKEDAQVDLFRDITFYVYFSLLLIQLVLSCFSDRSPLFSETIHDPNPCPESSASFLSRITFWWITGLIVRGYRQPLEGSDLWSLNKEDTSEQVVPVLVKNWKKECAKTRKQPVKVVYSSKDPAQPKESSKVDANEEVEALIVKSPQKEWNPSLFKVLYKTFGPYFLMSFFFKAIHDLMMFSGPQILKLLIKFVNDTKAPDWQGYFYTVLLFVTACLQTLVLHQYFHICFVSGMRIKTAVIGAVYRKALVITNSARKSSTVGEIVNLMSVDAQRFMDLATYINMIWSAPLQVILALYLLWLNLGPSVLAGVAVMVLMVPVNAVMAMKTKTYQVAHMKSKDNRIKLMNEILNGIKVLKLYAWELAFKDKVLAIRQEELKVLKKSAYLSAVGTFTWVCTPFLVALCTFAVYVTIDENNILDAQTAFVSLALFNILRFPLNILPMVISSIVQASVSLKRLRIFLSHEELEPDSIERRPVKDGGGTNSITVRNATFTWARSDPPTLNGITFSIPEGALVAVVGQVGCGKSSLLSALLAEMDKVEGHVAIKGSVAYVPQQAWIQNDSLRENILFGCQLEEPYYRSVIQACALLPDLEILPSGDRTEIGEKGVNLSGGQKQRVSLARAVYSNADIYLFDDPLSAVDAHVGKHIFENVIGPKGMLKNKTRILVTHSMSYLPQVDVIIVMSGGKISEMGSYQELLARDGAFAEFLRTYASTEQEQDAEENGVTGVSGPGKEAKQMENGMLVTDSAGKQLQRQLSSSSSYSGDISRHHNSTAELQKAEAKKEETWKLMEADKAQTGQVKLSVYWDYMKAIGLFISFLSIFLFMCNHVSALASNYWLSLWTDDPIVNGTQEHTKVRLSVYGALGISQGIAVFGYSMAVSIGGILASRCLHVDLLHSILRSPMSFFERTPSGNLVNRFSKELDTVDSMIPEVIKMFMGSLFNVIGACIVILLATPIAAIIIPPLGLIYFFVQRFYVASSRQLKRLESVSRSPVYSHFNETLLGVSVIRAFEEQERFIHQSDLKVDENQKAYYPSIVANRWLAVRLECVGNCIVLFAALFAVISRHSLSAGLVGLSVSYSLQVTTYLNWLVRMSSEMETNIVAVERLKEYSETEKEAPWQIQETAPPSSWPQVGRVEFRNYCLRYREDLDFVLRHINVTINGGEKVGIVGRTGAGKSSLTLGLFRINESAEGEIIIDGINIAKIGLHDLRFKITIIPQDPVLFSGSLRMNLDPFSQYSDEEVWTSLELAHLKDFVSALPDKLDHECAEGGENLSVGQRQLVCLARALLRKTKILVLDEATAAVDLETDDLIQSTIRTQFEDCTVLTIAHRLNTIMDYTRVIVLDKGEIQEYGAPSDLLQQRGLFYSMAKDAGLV

Row | SMILES | inhibition at 1 h, 10 µM
24 | CC(C)Nc1cc(Nc2ccc(C#N)cc2)nc(-c2ccccc2)n1 | > 20%
25 | N#Cc1ccc(Nc2cc(Nc3ccc(O)cc3)nc(-c3ccccc3)n2)cc1 | > 20%

Biological target: T1, Broad substrate specificity ATP-binding cassette transporter ABCG2 (Homo sapiens, UniProt Q9UNQ0)
T1 sequence (Q9UNQ0 whole entry): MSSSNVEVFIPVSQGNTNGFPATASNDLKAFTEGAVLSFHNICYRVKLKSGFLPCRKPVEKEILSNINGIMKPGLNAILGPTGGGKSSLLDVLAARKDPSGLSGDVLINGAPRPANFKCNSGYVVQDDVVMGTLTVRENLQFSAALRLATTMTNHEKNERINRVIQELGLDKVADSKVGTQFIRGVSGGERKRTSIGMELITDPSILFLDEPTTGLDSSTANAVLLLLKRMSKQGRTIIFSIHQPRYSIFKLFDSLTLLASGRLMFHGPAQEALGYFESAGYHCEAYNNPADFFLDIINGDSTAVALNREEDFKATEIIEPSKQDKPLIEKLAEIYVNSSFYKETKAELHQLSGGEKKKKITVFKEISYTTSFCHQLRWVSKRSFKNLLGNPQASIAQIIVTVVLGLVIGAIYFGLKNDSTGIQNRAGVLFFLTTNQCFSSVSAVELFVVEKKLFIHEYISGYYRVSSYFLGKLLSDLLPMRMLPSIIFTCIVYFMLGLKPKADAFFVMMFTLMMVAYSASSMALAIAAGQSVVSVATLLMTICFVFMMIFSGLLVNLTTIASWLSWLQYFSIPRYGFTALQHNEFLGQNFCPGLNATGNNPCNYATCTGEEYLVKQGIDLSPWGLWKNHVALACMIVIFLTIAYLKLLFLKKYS
Test: Inhibition of ABCG2 (unknown origin) expressed in MDCK-II cells assessed as reduction in pheophorbide A efflux measured after 2 hrs by flow cytometry
Format: cell-based
Conditions: not given
Summary of the method: (§2)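 Pheophorbide A accumulation in MDCK II BCRP cells, about 45,000 cells/well in Krebs-HEPES buffer pH 7.4. Compound dilutions were prepared at 0.316–100 µM, and 20 µL of 5 µM pheophorbide A was added. Incubated 2 h at 37 °C, 5% CO2. Fluorescence read by flow cytometry (ex 488 nm, em 695/50 nm). IC50 and Imax are mean ± SEM of at least three independent experiments.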

Row | SMILES | IC50
26 | CC(C)Nc1cc(Nc2ccc(C#N)cc2)nc(-c2ccccc2)n1 | 0.763 µM
27 | N#Cc1ccc(Nc2cc(NCc3ccccc3)nc(-c3ccccc3)n2)cc1 | 0.283 µM
28 | N#Cc1ccc(Nc2ccnc(-c3ccccc3)n2)cc1 | 0.189 µM
29 | Cc1cc(Nc2ccc(C#N)cc2)nc(-c2ccccc2)n1 | 0.189 µM
30 | N#Cc1ccc(Nc2cc(-c3ccccc3)nc(-c3ccccc3)n2)cc1 | 4.41 µM
31 | N#Cc1ccc(Nc2cc(Nc3ccccc3)nc(-c3ccccc3)n2)cc1 | 0.169 µM
32 | N#Cc1ccc(Nc2cc(NCCCc3ccccc3)nc(-c3ccccc3)n2)cc1 | 0.096 µM
33 | N#Cc1ccc(Nc2cc(Nc3ccc(C#N)cc3)nc(-c3ccccc3)n2)cc1 | 0.133 µM
34 | N#Cc1ccc(Nc2cc(Nc3ccc(O)cc3)nc(-c3ccccc3)n2)cc1 | 0.387 µM
35 | N#Cc1ccc(Nc2cc(Nc3ccccc3O)nc(-c3ccccc3)n2)cc1 | 0.223 µM

Biological target: T2, ABCG2 (Homo sapiens, UniProt Q9UNQ0)
T2 sequence (Q9UNQ0 whole entry): T1 sequence (Q9UNQ0 whole entry)
Test: Inhibition of ABCG2 (unknown origin) expressed in MDCK-II cells assessed as reduction in pheophorbide A efflux measured after 2 hrs by flow cytometry relative to Ko143
Format: cell-based
Conditions: MDCK-II cells expressing ABCG2, probe pheophorbide A, read-out: Imax
Summary of the method: as §2

Row | SMILES | Emax at 2 h
36 | CC(C)Nc1cc(Nc2ccc(C#N)cc2)nc(-c2ccccc2)n1 | 101%
37 | N#Cc1ccc(Nc2cc(NCc3ccccc3)nc(-c3ccccc3)n2)cc1 | 99%
38 | Cc1cc(Nc2ccc(C#N)cc2)nc(-c2ccccc2)n1 | 87%
39 | N#Cc1ccc(Nc2cc(-c3ccccc3)nc(-c3ccccc3)n2)cc1 | 100%
40 | N#Cc1ccc(Nc2cc(Nc3ccccc3)nc(-c3ccccc3)n2)cc1 | 84%
41 | N#Cc1ccc(Nc2cc(NCCCc3ccccc3)nc(-c3ccccc3)n2)cc1 | 61%
42 | N#Cc1ccc(Nc2cc(Nc3ccc(C#N)cc3)nc(-c3ccccc3)n2)cc1 | 60%
43 | N#Cc1ccc(Nc2cc(Nc3ccc(O)cc3)nc(-c3ccccc3)n2)cc1 | 76%
44 | N#Cc1ccc(Nc2cc(Nc3ccccc3O)nc(-c3ccccc3)n2)cc1 | 86%

Test system: not listed separately
Test: Cytotoxicity against ABCG2 overexpressing MDCK-II cells assessed as reduction in cell viability measured after 72 hrs by MTT assay
Format: ADME, cell-based, Canis lupus familiaris
Conditions: dog
Summary of the method: as §1

Row | SMILES | GI50 at 72 h
45 | CC(C)Nc1cc(Nc2ccc(C#N)cc2)nc(-c2ccccc2)n1 | 5.06 µM
46 | N#Cc1ccc(Nc2cc(NCc3ccccc3)nc(-c3ccccc3)n2)cc1 | 10.7 µM
47 | N#Cc1ccc(Nc2cc(-c3ccccc3)nc(-c3ccccc3)n2)cc1 | 21.9 µM
48 | N#Cc1ccc(Nc2cc(Nc3ccccc3)nc(-c3ccccc3)n2)cc1 | 4.05 µM
49 | N#Cc1ccc(Nc2cc(NCCCc3ccccc3)nc(-c3ccccc3)n2)cc1 | 3.64 µM
50 | N#Cc1ccc(Nc2cc(Nc3ccc(C#N)cc3)nc(-c3ccccc3)n2)cc1 | 7.78 µM
51 | N#Cc1ccc(Nc2cc(Nc3ccc(O)cc3)nc(-c3ccccc3)n2)cc1 | 5.15 µM
52 | N#Cc1ccc(Nc2cc(Nc3ccccc3O)nc(-c3ccccc3)n2)cc1 | 4.61 µM

Test system: not listed separately
Test: Cytotoxicity against ABCB1 over expressing human A2780 ADR cells assessed as reduction in cell viability measured after 72 hrs by MTT assay
Format: ADME, cell-based
Conditions: ABCB1 overexpressing A2780 ADR cells
Summary of the method: as §1

Row | SMILES | GI50 at 72 h
53 | CC(C)Nc1cc(Nc2ccc(C#N)cc2)nc(-c2ccccc2)n1 | 8.09 µM
54 | N#Cc1ccc(Nc2cc(Nc3ccc(O)cc3)nc(-c3ccccc3)n2)cc1 | 9.21 µM
55 | N#Cc1ccc(Nc2cc(Nc3ccccc3O)nc(-c3ccccc3)n2)cc1 | 9.96 µM

Test system: not listed separately
Test: Cytotoxicity against human A2780 cells assessed as reduction in cell viability measured after 72 hrs by MTT assay
Conditions: not given

Row | SMILES | GI50 at 72 h
56 | CC(C)Nc1cc(Nc2ccc(C#N)cc2)nc(-c2ccccc2)n1 | 13.3 µM

Test system: not listed separately
Test: Cytotoxicity against ABCB1 over expressing human A2780 cells assessed as reduction in cell viability measured after 72 hrs by MTT assay
Format: ADME, cell-based
Conditions: in the assay text read “human A2780 cells” for “ABCB1 over expressing human A2780 cells”
Summary of the method: as §1

Row | SMILES | GI50 at 72 h
57 | N#Cc1ccc(Nc2cc(Nc3ccc(O)cc3)nc(-c3ccccc3)n2)cc1 | 8.02 µM
58 | N#Cc1ccc(Nc2cc(Nc3ccccc3O)nc(-c3ccccc3)n2)cc1 | 9.07 µM

Biological target: ATP-dependent translocase ABCB1 (Homo sapiens, UniProt P08183)
Test: Inhibition of ABCB1 (unknown origin) expressed in human A2780 ADR cells assessed as reduction in calcein AM efflux preincubated for 30 mins followed by calcein AM addition and measured at 60 secs interval for 1 hr by fluorescence assay
Format: cell-based
Conditions: a2780 adr
Summary of the method: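 Calcein AM accumulation in A2780/ADR cells (30,000/well, Krebs-HEPES buffer pH 7.4). Cells preincubated with compound 30 min at 37 °C, 5% CO2. Then 20 µL of 3.125 µM calcein AM added. Fluorescence (ex 485/em 520 nm) read every 60 s for 1 h. […] Screening at 10 µM.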

Sequence of ATP-dependent translocase ABCB1 (P08183 whole entry): as the sequence (P08183 whole entry) above

Row | SMILES | IC50
59 | N#Cc1ccc(Nc2cc(-c3ccccc3)nc(-c3ccccc3)n2)cc1 | Not Active
60 | N#Cc1ccc(Nc2cc(NCCCc3ccccc3)nc(-c3ccccc3)n2)cc1 | Not Active

Same assay, conditions: read-out: IC50

Row | SMILES | IC50
61 | CC(C)Nc1cc(Nc2ccc(C#N)cc2)nc(-c2ccccc2)n1 | 6.42 µM
62 | N#Cc1ccc(Nc2cc(NCc3ccccc3)nc(-c3ccccc3)n2)cc1 | 4.47 µM
63 | N#Cc1ccc(Nc2cc(Nc3ccccc3)nc(-c3ccccc3)n2)cc1 | 5.38 µM
64 | N#Cc1ccc(Nc2cc(Nc3ccc(C#N)cc3)nc(-c3ccccc3)n2)cc1 | 6.75 µM
65 | N#Cc1ccc(Nc2cc(Nc3ccc(O)cc3)nc(-c3ccccc3)n2)cc1 | 4.54 µM
66 | N#Cc1ccc(Nc2cc(Nc3ccccc3O)nc(-c3ccccc3)n2)cc1 | 2.98 µM
